Data set [1] has as its system P. aeruginosa PA86052. The data set can be described thus: Checkerboard assay with BLs. The class given is cell-based.
The subject of data set [2] is P. aeruginosa PA108590. Kind of data set: Checkerboard assay with BLs. In kind it is cell-based.
The test system of the next data set is P. aeruginosa PA107092. Kind of data set: Checkerboard assay with BLs. In kind it is cell-based.
The test system of the next data set is P. aeruginosa PA88949. The data set can be described thus: Checkerboard assay with BLs. In kind it is cell-based.
In another data set the test system is P. aeruginosa PA109084. Kind of data set: Checkerboard assay with BLs. The class given is cell-based.
For data set [3], the system named is P. aeruginosa PAO1. Kind of data set: Checkerboard RIF potentiation in CAMHB and Mg2+-supplemented CAMHB. The class given is cell-based. The conditions noted are these: RIF alone. The method, boiled down:
(§1)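 Checkerboard in CAMHB: the antibiotic or BL/BLI was twofold serially diluted on one axis and the adjuvant on the other. The inoculum was prepared as for MIC (0.5 McFarland, 1:50, about 5 × 10^5 cfu/mL) and plates ran at 37 °C overnight, with turbidity read at 595 nm. Each FIC is combination MIC over single-agent MIC, and FICI is their sum: ≤0.5 synergy, 0.5–4 additive, >4 antagonism. Runs were done at least twice.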

In data set [4] the test system is P. aeruginosa PAO1. The data set can be described thus: Antimicrobial susceptibility assay. In kind it is cell-based. The following applies: Pseudomonas aeruginosa, PAO1, read-out: minimum inhibitory concentration (MIC). The method, boiled down:
(§2)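 Broth microdilution following CLSI guidance. An overnight culture was adjusted in saline to 0.5 McFarland, diluted 1:50 in CAMHB and inoculated at about 5 × 10^5 cfu/mL final. Agents were twofold serially diluted in CAMHB, mixed with equal volumes of inoculum and held at 37 °C overnight. MIC was the lowest concentration without visible turbidity, read at 595 nm. Runs were done at least twice and repeated if outside twofold agreement.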

In the next data set the test system is A. baumannii ATCC 17978. Kind of data set: Antimicrobial susceptibility assay. The class given is cell-based. The conditions noted are these: Acinetobacter baumannii, ATCC17978, read-out: minimum inhibitory concentration (MIC). The method, boiled down:
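CLSI broth microdilution. Overnight culture adjusted in saline to 0.5 McFarland, then diluted 1:50 in cation-adjusted Mueller Hinton broth to about 5 × 10^5 cfu/mL final. Test compound twofold serially diluted in the same broth, mixed with an equal volume of inoculum, incubated at 37 °C overnight. MIC is the lowest concentration without visible turbidity (595 nm). Run at least twice; repeated if outside twofold agreement.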

The test system of a further data set is E. coli ATCC 25922. Kind of data set: Antimicrobial susceptibility assay. The class given is cell-based. The conditions noted are these: Escherichia coli, ATCC25922, read-out: minimum inhibitory concentration (MIC). The method, boiled down:
as §2

Data set [5] relates to P. aeruginosa PAO1. The following applies: cited from earlier work.
Data set [6] relates to P. aeruginosa PAO1. The data set can be described thus: Checkerboard assay, antibiotic potentiation. The class given is cell-based. The following applies: PMBN (7 μM) vs 2c 8 μg/mL (2 μM). In short, it runs like this:
as §1

Data set [7] relates to P. aeruginosa PA86052. Kind of data set: Potentiation of BL/BLI. In kind it is cell-based. The method, boiled down: as §1
For data set [8], the system named is P. aeruginosa PA108590. The data set can be described thus: Potentiation of BL/BLI. The class given is cell-based. The method, boiled down: as §1
Data set [9] relates to P. aeruginosa PAO1. The data set can be described thus: Outer membrane permeabilization assay. The class given is cell-based. The conditions noted are these: NPN 10 μM. The method, boiled down: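 PAO1 suspension (OD600 0.4–0.6) was incubated with NPN (10 μM final) in 5 mM HEPES, 5 mM glucose and 5 μM CCCP for 30 min at room temperature in the dark. Test compound was then added at varying concentrations, and fluorescence (ex 350 / em 420 nm) was recorded every 30 s.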

Setting [10] is: ATM/AVI in the presence of 8 μg/mL compound 3 (3.5 μM) or PMBN (7 μM).
The mark [11] stands for this setting: ATM/AVI with 8 μg/mL compound 3 (3.5 μM) or PMBN (7 μM).
Where [12] appears, read: CAZ/AVI in the presence of 8 μg/mL compound 3 (3.5 μM) or PMBN (7 μM).
The mark [13] stands for this setting: CAZ/AVI with 8 μg/mL compound 3 (3.5 μM) or PMBN (7 μM).
The mark [14] stands for this setting: CTZ/TAZ in the presence of 8 μg/mL compound 3 (3.5 μM) or PMBN (7 μM).
Where [15] appears, read: CTZ/TAZ with 8 μg/mL compound 3 (3.5 μM) or PMBN (7 μM).
[16] abbreviates: IMI/REL in the presence of 8 μg/mL compound 3 (3.5 μM) or PMBN (7 μM).
The mark [17] stands for this setting: IMI/REL with 8 μg/mL compound 3 (3.5 μM) or PMBN (7 μM).
Setting [18] is: MER/VAB in the presence of 8 μg/mL compound 3 (3.5 μM) or PMBN (7 μM).
The mark [19] stands for this setting: MER/VAB with 8 μg/mL compound 3 (3.5 μM) or PMBN (7 μM).

Values after ≈ are worked out from the molar mass of the structure shown. Values joined by “and” are separate entries in the source; they are usually repeats but may differ in a detail not shown here. Equal entries are not always repeated.

For the compound `C[C@H]1[C@H](NC(=O)/C(=N\OC(C)(C)C(=O)O)c2csc(N)n2)C(=O)N1S(=O)(=O)O` [ATM, aztreonam], the MICBL in the data set with P. aeruginosa PA86052 [1] (ATM alone) and in the data set with P. aeruginosa PA108590 [2] (ATM alone) was 32 µg/mL throughout.

For `CC(C)(O/N=C(\C(=O)N[C@@H]1C(=O)N2C(C(=O)[O-])=C(C[n+]3ccccc3)CS[C@H]12)c1csc(N)n1)C(=O)O` [CAZ, ceftazidime], the MICBL was 64 µg/mL in the data set on P. aeruginosa PA86052 [1] (CAZ alone), 128 µg/mL with P. aeruginosa PA107092 (CAZ alone) and 64 µg/mL in the data set with P. aeruginosa PA108590 [2] (CAZ alone).

As to `Cn1c(N)c(NC(=O)NCCN)c[n+]1CC1=C(C(=O)O)N2C(=O)[C@@H](NC(=O)/C(=N\OC(C)(C)C(=O)[O-])c3nsc(N)n3)[C@H]2SC1` [CTZ, ceftolozane], the MICBL in the data set with P. aeruginosa PA86052 [1] (CTZ alone) is 8 µg/mL and 4 µg/mL; in the data set with P. aeruginosa PA88949 (CTZ alone), 4 µg/mL; with P. aeruginosa PA107092 (CTZ alone), 4 µg/mL; in the data set with P. aeruginosa PA108590 [2] (CTZ alone), 8 µg/mL and 4 µg/mL; in the data set on P. aeruginosa PA109084 (CTZ alone) it was 8 µg/mL and 4 µg/mL.

For `C[C@@H](O)[C@H]1C(=O)N2C(C(=O)O)=C(SCCN=CN)C[C@H]12` [IMI, imipenem], the MICBL was 64 µg/mL and 32 µg/mL with P. aeruginosa PA86052 [1] (IMI alone); 64 µg/mL with P. aeruginosa PA88949 (IMI alone); 32 µg/mL in the data set on P. aeruginosa PA107092 (IMI alone); 32 µg/mL with P. aeruginosa PA108590 [2] (IMI alone); 16 µg/mL in the data set with P. aeruginosa PA109084 (IMI alone).

Consider `C[C@@H](O)[C@H]1C(=O)N2C(C(=O)O)=C(S[C@@H]3CN[C@H](C(=O)N(C)C)C3)[C@H](C)[C@H]12` [MER, meropenem], for which the MICBL was 16 µg/mL with P. aeruginosa PA86052 [1] (MER alone); 16 µg/mL and 32 µg/mL in the data set on P. aeruginosa PA88949 (MER alone); 32 µg/mL and 64 µg/mL in the data set on P. aeruginosa PA107092 (MER alone); 4 µg/mL and 8 µg/mL with P. aeruginosa PA108590 [2] (MER alone); 16 µg/mL with P. aeruginosa PA109084 (MER alone).

For `CO[C@H]1/C=C/O[C@@]2(C)Oc3c(C)c(O)c4c(O)c(c(/C=N/N5CCN(C)CC5)c(O)c4c3C2=O)NC(=O)/C(C)=C\C=C\[C@H](C)[C@H](O)[C@@H](C)[C@@H](O)[C@@H](C)[C@H](OC(C)=O)[C@@H]1C` [RIF, rifampicin], the MICRIF in the data set on P. aeruginosa PAO1 [3] (CAMHB) and in the data set on P. aeruginosa PAO1 [3] (CAMHB with 20 mM Mg2+) was 32 µg/mL in each case.

For `NC[C@H]1O[C@H](O[C@H]2[C@H](O)[C@@H](O[C@H]3O[C@H](CO)[C@@H](O)[C@H](N)[C@H]3O)[C@H](N)C[C@@H]2N)[C@H](N)C[C@@H]1O` [TOB, tobramycin], the MIC in the data set with P. aeruginosa PAO1 [4] amounted to 0.5 µg/mL (≈ 1.07 µM); in the data set with A. baumannii ATCC 17978, 0.5 µg/mL (≈ 1.07 µM); in the data set with E. coli ATCC 25922 it was 2 µg/mL (≈ 4.28 µM). The “synergy with NOV, RIF, MIN, LEV, CAZ” value in the data set on P. aeruginosa PAO1 [5] is “did not synergize”.

With polymyxin B nonapeptide [PMBN], the “MIN potentiation relative to trimer 2c” value in the data set on P. aeruginosa PAO1 [6] is recorded as 4 fold. Further, the “MICBL/BLI [MIC with 3 or PMBN]” value in the data set on P. aeruginosa PA86052 [7] (setting [10]) came to 0.0625 µg/mL; in the data set on P. aeruginosa PA86052 [7] (setting [12]) it was 0.25 µg/mL; in the data set on P. aeruginosa PA86052 [7] (setting [14]), 0.0625 µg/mL; with P. aeruginosa PA86052 [7] (setting [16]) it was 0.125 µg/mL; in the data set with P. aeruginosa PA86052 [7] (setting [18]), 0.0312 µg/mL; with P. aeruginosa PA108590 [8] (setting [10]) it was 2 µg/mL. Moreover, the “MICBL/BLI [MIC with 3 or PMBN]” value was 4 µg/mL in the data set on P. aeruginosa PA108590 [8] (setting [12]), 2 µg/mL with P. aeruginosa PA108590 [8] (setting [14]), 1 µg/mL in the data set with P. aeruginosa PA108590 [8] (setting [16]) and 4 [4] μg/mL with P. aeruginosa PA108590 [8] (setting [18]). Moreover, the fold potentiation in the data set on P. aeruginosa PA86052 [7] (setting [11]) came to 1024 fold; in the data set on P. aeruginosa PA86052 [7] (setting [13]), 512 fold; with P. aeruginosa PA86052 [7] (setting [15]), 128 fold; in the data set on P. aeruginosa PA86052 [7] (setting [17]), 512 fold; in the data set on P. aeruginosa PA86052 [7] (setting [19]), 512 fold; in the data set on P. aeruginosa PA108590 [8] (setting [11]), 16 fold. Further, the fold potentiation amounted to 32 fold in the data set with P. aeruginosa PA108590 [8] (setting [13]), 2 fold with P. aeruginosa PA108590 [8] (setting [15]), 32 fold with P. aeruginosa PA108590 [8] (setting [17]) and 1 fold in the data set on P. aeruginosa PA108590 [8] (setting [19]). The “NPN fluorescence (OM permeabilization)” value in the data set with P. aeruginosa PAO1 [9] is recorded as “increased fluorescence”.

The record behind these values is PMC10433466 (ACS Omega, 2023).
